From PubChem BioAssay AID624164 (Southern Research Specialized Biocontainment Screening …, 2012)
The source made the active and inactive calls.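 How the source made its calls: active means inhibition of 30% or more at any tested concentration; inactive means the rest.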

Each compound was assayed against Leucine aminopeptidase (Plasmodium falciparum (isolate 3D7)) (UniProt Q8IL11) (assay: inhibition of P. falciparum M17 leucine aminopeptidase – biochemical, QFRET, H-Leu-NHMec substrate, set 3, selectivity assay for PFM1AAP inhibitor project, dose response (AID 624164)). Conditions: purified rPFM17LAP, H-Leu-NHMec fluorogenic cleavage.
Method in brief: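 system = recombinant PFM17LAP enzyme | amount = enzyme 5 µg/mL | medium = Tris buffer pH 7.5 with 2 mM CoCl2 | compound dosing = 10-point twofold series, 100 to 0.2 µM, 2% DMSO | timing = enzyme reaction with compound, 90 min at room temperature | detection = fluorescence of released NHMec, excitation 370 nm, emission 460 nm | benchmarks = no-enzyme background wells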

Sequence of Leucine aminopeptidase (Plasmodium falciparum (isolate 3D7)) (Q8IL11 whole entry, looked up): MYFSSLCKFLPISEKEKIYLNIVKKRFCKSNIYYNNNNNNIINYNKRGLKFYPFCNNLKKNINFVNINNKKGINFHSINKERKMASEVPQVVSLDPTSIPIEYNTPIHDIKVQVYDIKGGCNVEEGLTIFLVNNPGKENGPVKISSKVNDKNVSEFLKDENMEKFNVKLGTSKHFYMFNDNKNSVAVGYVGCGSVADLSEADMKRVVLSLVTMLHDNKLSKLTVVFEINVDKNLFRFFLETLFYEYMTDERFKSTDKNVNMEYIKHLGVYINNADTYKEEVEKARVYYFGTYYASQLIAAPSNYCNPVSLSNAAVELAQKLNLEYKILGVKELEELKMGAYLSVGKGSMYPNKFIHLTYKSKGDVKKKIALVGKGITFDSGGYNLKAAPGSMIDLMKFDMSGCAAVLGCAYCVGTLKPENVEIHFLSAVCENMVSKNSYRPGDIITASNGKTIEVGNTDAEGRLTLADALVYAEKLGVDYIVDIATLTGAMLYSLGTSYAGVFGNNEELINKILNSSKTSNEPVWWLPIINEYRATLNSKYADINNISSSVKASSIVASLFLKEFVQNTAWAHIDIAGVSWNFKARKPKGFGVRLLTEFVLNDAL

Question: `O=C(NCc1ccccc1F)C1CCN(S(=O)(=O)c2ccc(Br)cc2)CC1` was tested. Which IC50 did it give?
Answer: 82.3 µM

Question: With `O=C(NCc1ccccc1F)C1CCN(S(=O)(=O)c2ccc(Br)s2)CC1` as the compound, how does the IC50 read?
Answer: 28.5 µM

Question: For `O=C(NCc1ccc2c(c1)OCO2)C1CCN(S(=O)(=O)c2ccc(Cl)s2)CC1`, which IC50 is on record?
Answer: 35.4 µM

Question: For `O=C(NCc1ccc(F)cc1)C1CCN(S(=O)(=O)c2ccc(Cl)s2)CC1`, which IC50 is on record?
Answer: 43.6 µM

Question: For `O=C(NCc1cccc(F)c1)C1CCN(S(=O)(=O)c2ccc(Br)s2)CC1`, which IC50 is on record?
Answer: 24.7 µM

Question: With `O=C(NCc1ccc2c(c1)OCO2)C1CCN(S(=O)(=O)c2ccc(Br)s2)CC1` as the compound, how does the IC50 read?
Answer: 16.4 µM

Question: Which IC50 does the source give for `O=C(NCc1cccc(F)c1)C1CCN(S(=O)(=O)c2ccc(Br)cc2)CC1` here?
Answer: 50.6 µM

Question: With `O=C(NCc1ccc(F)cc1)C1CCN(S(=O)(=O)c2ccc(Br)s2)CC1` as the compound, how does the IC50 read?
Answer: 44.3 µM

Question: For `O=C(NCc1cccc(F)c1)C1CCN(S(=O)(=O)c2ccc(Cl)s2)CC1`, which IC50 is on record?
Answer: 50 µM

Question: Which IC50 does the source give for `O=C(NCc1ccccc1F)C1CCN(S(=O)(=O)c2ccc(Cl)s2)CC1` here?
Answer: 50 µM

Same assay, conditions: purified rPFM17LAP, H-Leu-NHMec fluorogenic cleavage; at 50 µM (top of the series)

Question: Which inhibition does the source give for `O=C(NCc1ccc2c(c1)OCO2)C1CCN(S(=O)(=O)c2sccc2Br)CC1` here?
Answer: inactive

Same assay, conditions: purified rPFM17LAP, H-Leu-NHMec fluorogenic cleavage; at 100 µM (top of the series)

Question: With `O=C(Nc1ccc2c(c1)OCO2)C1CCN(S(=O)(=O)c2ccc(Cl)s2)CC1` as the compound, how does the inhibition read?
Answer: inactive

Question: For `O=C(NCCc1ccc2c(c1)OCO2)C1CCN(S(=O)(=O)c2cc(Br)c(Br)s2)CC1`, which inhibition is on record?
Answer: inactive

Question: With `O=C(NCc1ccc(F)cc1)C1CCN(S(=O)(=O)c2ccc(Br)cc2)CC1` as the compound, how does the inhibition read?
Answer: inactive

Question: `O=C(Nc1ccc2c(c1)OCO2)C1CCN(S(=O)(=O)c2sccc2Br)CC1` was tested. Which inhibition did it give?
Answer: inactive

Question: Which inhibition does the source give for `O=C(Nc1ccc2c(c1)OCO2)C1CCN(S(=O)(=O)c2ccc(Br)s2)CC1` here?
Answer: inactive

Question: `O=C(Nc1ccc2c(c1)OCO2)C1CCN(S(=O)(=O)c2ccc(Br)cc2)CC1` was tested. Which inhibition did it give?
Answer: inactive

Question: For `O=C(NCc1ccc2c(c1)OCO2)C1CCN(S(=O)(=O)c2ccc(Br)cc2)CC1`, which inhibition is on record?
Answer: inactive

Question: Which inhibition does the source give for `O=C(NCc1ccc(F)cc1)C1CCN(S(=O)(=O)c2sccc2Br)CC1` here?
Answer: inactive

Question: `O=C(NCc1ccc(F)cc1)C1CCN(S(=O)(=O)c2cc(Br)c(Br)s2)CC1` was tested. Which inhibition did it give?
Answer: inactive

Question: Which inhibition does the source give for `O=C(NCCc1ccc2c(c1)OCO2)C1CCN(S(=O)(=O)c2ccc(Br)s2)CC1` here?
Answer: inactive

Question: With `O=C(NCCc1ccc2c(c1)OCO2)C1CCN(S(=O)(=O)c2ccc(Br)cc2)CC1` as the compound, how does the inhibition read?
Answer: inactive

Question: Which inhibition does the source give for `O=C(NCc1cccc(F)c1)C1CCN(S(=O)(=O)c2sccc2Br)CC1` here?
Answer: inactive

Question: For `O=C(Nc1ccc2c(c1)OCO2)C1CCN(S(=O)(=O)c2cc(Br)c(Br)s2)CC1`, which inhibition is on record?
Answer: inactive

Question: Which inhibition does the source give for `O=C(NCCc1ccc2c(c1)OCO2)C1CCN(S(=O)(=O)c2sccc2Br)CC1` here?
Answer: inactive

Question: With `O=C(NCc1ccc2c(c1)OCO2)C1CCN(S(=O)(=O)c2cc(Br)c(Br)s2)CC1` as the compound, how does the inhibition read?
Answer: inactive

Question: `O=C(NCc1ccccc1F)C1CCN(S(=O)(=O)c2sccc2Br)CC1` was tested. Which inhibition did it give?
Answer: inactive

Question: Which inhibition does the source give for `O=C(NCc1cccc(F)c1)C1CCN(S(=O)(=O)c2cc(Br)c(Br)s2)CC1` here?
Answer: inactive

Question: With `O=C(NCc1ccccc1F)C1CCN(S(=O)(=O)c2cc(Br)c(Br)s2)CC1` as the compound, how does the inhibition read?
Answer: inactive

Question: `O=C(NCCc1ccc2c(c1)OCO2)C1CCN(S(=O)(=O)c2ccc(Cl)s2)CC1` was tested. Which inhibition did it give?
Answer: inactive
